Experimental data: ChEMBL document CHEMBL4819008, “Design, synthesis, and evaluation of "dual-site"-binding diarylpyrimidines targeting both NNIBP and the NNRTI adjacent site of the HIV-1 reverse transcriptase” (Eur J Med Chem, 2021)

Assays:
[1] = system: Human immunodeficiency virus 1; test: Antiviral activity against wild type HIV1 NL4-3 infected in human TZM-bl cells assessed as reduction in viral infection measured after 1 day by luciferase reporter gene assay based luminiscence assay; format: functional, organism-based; conditions: Human immunodeficiency virus 1, NL4-3, TZM-bl, 24 h
Method in brief: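 TZM-bl cells got a single-round infection with 800 TCID50 of NL4-3 at various compound concentrations, top concentration 100 ng/mL. Luminescence was read 1 day post-infection. EC50 is the concentration giving a 50% decrease in luciferase RLU versus control wells, determined in at least triplicate.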

[2] = Cytotoxicity against human TZM-bl cells assessed as reduction in cell viability measured after 1 day by CytoTox-Glo assay; format: cell-based
Method in brief: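 TZM-bl cells were cultured 1 day with various compound concentrations, in parallel with the antiviral assay, top concentration 100 ng/mL. Viable cells were measured by CytoTox-Glo. CC50 is the concentration causing a 50% reduction in cell viability.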

[3] = Selectivity index, ratio of CC50 for human TZM-bl cells to EC50 for wild type HIV1 NL4-3 infected in human TZM-bl cells; format: toxicity, cell-based; conditions: read-out: Ratio CC50/EC50
Method in brief: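 Selectivity index is CC50/EC50, with both values from the TZM-bl assays: NL4-3 single-round luciferase infection and CytoTox-Glo viability, each over 1 day.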

[4] = Cytotoxicity against human MT4 cells assessed as reduction in cell viability measured after 5 days by MTT assay; format: cell-based; conditions: time 5 day
Method in brief: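 Mock-infected MT-4 cells (6 × 10^5 cells/mL) were run in parallel with the infected wells, under serial 5-fold compound dilutions in triplicate. MTT viability was read after 5 days and the median OD of three wells used. CC50 is the concentration that reduced OD540 of the mock-infected cells by 50%.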

[5] = system: Human immunodeficiency virus 1; test: Antiviral activity against HIV-1 harboring reverse transcriptase L100I mutant infected in human MT4 cells assessed as inhibition of virus induced cytopathic effect measured after 5 days by MTT assay; format: functional, organism-based; conditions: Human immunodeficiency virus 1, MT4, 120 h
Method in brief: (§1)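 MT-4 cells, exponentially growing, resuspended at 6 × 10^5 cells/mL and infected with the mutant HIV-1 stock at 100–300 CCID50. Compounds were added as 5-fold serial dilutions, in triplicate wells, alongside mock-infected wells. After 5 days, viability was read by MTT reduction at 540 and 690 nm using the median OD of three wells. EC50 is the concentration giving 50% protection from viral cytopathogenicity.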

[6] = system: Human immunodeficiency virus 1; test: Antiviral activity against HIV-1 harboring reverse transcriptase K103N mutant infected in human MT4 cells assessed as inhibition of virus induced cytopathic effect measured after 5 days by MTT assay; format: functional, organism-based; conditions: Human immunodeficiency virus 1, MT4, 120 h; method in brief: as §1
[7] = system: Human immunodeficiency virus 1; test: Antiviral activity against HIV-1 harboring reverse transcriptase Y188L mutant infected in human MT4 cells assessed as inhibition of virus induced cytopathic effect measured after 5 days by MTT assay; format: functional, organism-based; conditions: Human immunodeficiency virus 1, MT4, 120 h; method in brief: as §1
[8] = system: Human immunodeficiency virus 1; test: Antiviral activity against HIV-1 harboring reverse transcriptase F227L/V106A mutant infected in human MT4 cells assessed as inhibition of virus induced cytopathic effect measured after 5 days by MTT assay; format: functional, organism-based; conditions: Human immunodeficiency virus 1, MT4, 120 h; method in brief: as §1
[9] = system: Human immunodeficiency virus 1; test: Antiviral activity against HIV-1 harboring reverse transcriptase RES056 mutant infected in human MT4 cells assessed as inhibition of virus induced cytopathic effect measured after 5 days by MTT assay; format: functional, organism-based; conditions: Human immunodeficiency virus 1, MT4, 120 h; method in brief: as §1
[10] = Selectivity index, ratio of CC50 for human MT4 cells to EC50 for wild type HIV-1 3B infected in human MT4 cells; format: toxicity, cell-based; conditions: read-out: Ratio CC50/EC50
[11] = system: Human immunodeficiency virus 1; test: Antiviral activity against HIV-1 harboring reverse transcriptase Y181C mutant infected in human MT4 cells assessed as inhibition of virus induced cytopathic effect measured after 5 days by MTT assay; format: functional, organism-based; conditions: Human immunodeficiency virus 1, MT4, 120 h; method in brief: as §1
[12] = system: Human immunodeficiency virus 1; test: Antiviral activity against HIV-1 harboring reverse transcriptase E138K mutant infected in human MT4 cells assessed as inhibition of virus induced cytopathic effect measured after 5 days by MTT assay; format: functional, organism-based; conditions: Human immunodeficiency virus 1, MT4, 120 h; method in brief: as §1

SMILES	EC50 [1]	CC50 at 24 h [2]	selectivity ratio [3]	other results
CC(=O)N1CCN(C(=O)/C=C/c2cnc(Nc3ccc(C#N)cc3)nc2Oc2c(C)cc(C#N)cc2C)CC1	49.9 nM	> 192 nM	> 4	
Cc1cc(C#N)cc(C)c1Oc1nc(Nc2ccc(C#N)cc2)ncc1/C=C/C(=O)NC1CCN(C(=O)C(F)(F)F)CC1	> 170 nM	> 170 nM	> 1	
Cc1cc(C#N)cc(C)c1Oc1nc(Nc2ccc(C#N)cc2)ncc1/C=C/C(=O)N1CCN(S(C)(=O)=O)CC1	13.8 nM	> 179 nM	> 13	
Cc1cc(C#N)cc(C)c1Oc1nc(Nc2ccc(C#N)cc2)ncc1/C=C/C(=O)N1CCN(C(=O)C(F)(F)F)CC1	13.7 nM	> 174 nM	> 13	
Cc1cc(C#N)cc(C)c1Oc1nc(Nc2ccc(C#N)cc2)ncc1/C=C/C(=O)N1CCN(C=O)CC1	49.3 nM	> 197 nM	> 4	
Cc1cc(C#N)cc(C)c1Oc1nc(Nc2ccc(C#N)cc2)nc(N)c1Br [ETRAVIRINE]	1.45 nM	> 229 nM		CC50 at 120 h [4]: > 4600 nM; EC50 [5]: 10.2 nM; EC50 [6]: 2.3 nM; EC50 [7]: 15.5 nM; EC50 [8]: 8.2 nM; EC50 [9]: 60.2 nM
Cc1cc(C#N)cc(C)c1Oc1nc(Nc2ccc(C#N)cc2)ncc1/C=C/C(=O)NC1CCN(S(C)(=O)=O)C1 (stereo not given)	14.7 nM	> 179 nM	> 12	
Cc1ccnc2c1NC(=O)c1cccnc1N2C1CC1 [NEVIRAPINE]	281 nM	> 15000 nM	> 53	CC50 at 120 h [4]: > 9500 nM; selectivity ratio [10]: > 113; EC50 [5]: 373 nM; EC50 [6]: 1470 nM; EC50 [11]: 2320 nM; EC50 [7]: 3390 nM; EC50 [12]: 72.8 nM; EC50 [8]: 2730 nM; EC50 [9]: 6750 nM
Cc1cc(C#N)cc(C)c1Oc1nc(Nc2ccc(C#N)cc2)ncc1/C=C/C(=O)N1CCOCC1	20 nM	> 208 nM	> 10	
Cc1cc(C#N)cc(C)c1Oc1nc(Nc2ccc(C#N)cc2)ncc1/C=C/C(=O)NCCc1c[nH]c2ccccc12	81.3 nM	> 180 nM	> 2	
Cc1cc(C#N)cc(C)c1Oc1nc(Nc2ccc(C#N)cc2)ncc1/C=C/C(N)=O	5.36 nM	> 243 nM	> 45	
Cc1cc(C#N)cc(C)c1Oc1nc(Nc2ccc(C#N)cc2)ncc1/C=C/C(=O)NC1CCN(S(=O)(=O)C(F)(F)F)CC1	> 160 nM	> 160 nM	> 1	
